Experimental data: ChEMBL document CHEMBL3044971, “Dialkoxybenzene and dialkoxyallylbenzene feeding and oviposition deterrents against the cabbage looper, Trichoplusia ni: potential insect behavior control agents” (J Agric Food Chem, 2010)

Legend:
Trichoplusia ni [1] = assay: Oviposition deterrent activity against adult female Trichoplusia ni (cabbage looper) moths introduced along with male moths into oviposition cage containing compound pretreated cabbage leaves assessed as eggs laying on the leaf disks at 0.25% after 48 hr; format: functional
Procedure, shortened: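 Choice test: one male and one female moth were caged with a control and a treated cabbage leaf (~100-110 cm²). Each side was sprayed with 0.5 mL MeOH or methanolic test solution at 0.25%. Values are mean ± SE, N = 35-40.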

Trichoplusia ni [2] = assay: Feeding deterrent activity against freshly molted third-instar larval stage of Trichoplusia ni (cabbage looper) in compound pretreated cabbage leaves at 50 ug/cm2 after 3 to 5 hr by leaf disk choice bioassay; format: functional
Procedure, shortened: (§1)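 Leaf-disk choice test on greenhouse cabbage (Stonehead) leaves from 5-6-week plants. Freshly molted third-instar T. ni from a diet-reared colony (>50 generations) were starved 4-5 h. One disk had 10 μL test solution painted on each side, the other carrier solvent only. There were 25 larvae per treatment. Run ended at ~50% control disk eaten (3-5 h). Deterrence = (C−T)/(C+T)×100 from consumed areas.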

Trichoplusia ni [3] = settings: in vivo, 24 h
Trichoplusia ni [4] = assay: Feeding deterrent activity against freshly molted third-instar larval stage of Trichoplusia ni (cabbage looper) in compound pretreated cabbage leaves after 3 to 5 hr by leaf disk choice bioassay; format: functional, organism-based; procedure, shortened: as §1

| Compound | Activity (Trichoplusia ni [1]) [%] | Activity (Trichoplusia ni [2]) [%] | mortality (Trichoplusia ni [3]) [%] | DC50 (Trichoplusia ni [4]) [microg/cm2] |
| --- | --- | --- | --- | --- |
| C=CCOc1cccc(OCCC(C)C)c1 | 10 |  |  |  |
| C=CCc1cccc(OCCC)c1OCCC(C)C |  | 22 | 7 |  |
| C=CCc1cccc(OCCC)c1OC | 32 | 100 | 17 | 15.5 |
| C=CCc1cc(OCCCC)ccc1OCCCC | -14 | 23 |  |  |
| C=CCOc1c(CC=C)cccc1OCCCC |  | 22 | 7 |  |
| C=CCOc1ccccc1OCCC(C)C | 26 |  |  |  |
| C=CCc1cccc(OCCCC)c1OCCC(C)C |  | 22 | 7 |  |
| C=CCc1cc(OCCC(C)C)ccc1OCCC | 21 | 65 | 17 | 33 |
| C=CCc1cc(OCC)ccc1O | 51 | 51 | 3.3 | 57 |
| COc1ccc2c(c1)CC(C)O2 (stereo not drawn) | -12 | 100 | 1 | 16 |
| C=CCOc1ccccc1OCCCC [1-allyloxy-2-butoxybenzene] | 35 | 92 | 19 | 17 |
| C=CCc1cccc(OC)c1OC | 32 | 100 | 17 | 15.5 |
| C=CCc1cccc(OCCC(C)C)c1OCCCC |  | 6 | 1 |  |
| C=CCc1ccc(O)c(OC)c1 [EUGENOL] |  | 44 | 30 | 56 |
| C=CCc1cc(OCCC(C)C)ccc1OC | 37 | 68 | 17 | 19 |
| C=CCc1cc(OCCCC)ccc1OCC | 64 | 66 | 3.3 | 22 |
| C=CCc1cc(OC)ccc1OCCC(C)C | 20 | 83 | 27 | 15 |
| C=CCOc1ccc(OCCC(C)C)cc1CC=C |  | 29 |  |  |
| C=CCc1cccc(OCCC)c1OCC | 31 | 100 | 27 | 20 |
| C=CCc1cccc(OCCC(C)C)c1O | 7 | 100 | 17 | 20.6 |
| C=CCc1cccc(OCCCC)c1OCCC |  | 31 | 47 |  |

| Compound | Activity (Trichoplusia ni [1]) [%] | Activity (Trichoplusia ni [2]) [%] | mortality (Trichoplusia ni [3]) [%] | DC50 (Trichoplusia ni [4]) [microg/cm2] |
| --- | --- | --- | --- | --- |
| CCCOc1ccc2c(c1)CC(C)O2 (stereo not drawn) | -12 | 100 | 1 | 16 |
| C=CCOc1ccc(OC)cc1 [1-allyloxy-4-methoxybenzene] | 13 | 62 | 6 | 30 |
| C=CCc1cccc(OCCC(C)C)c1OCCC(C)C |  | 22 | 7 |  |
| C=CCOc1c(CC=C)cccc1OC |  | 22 | 7 |  |
| C=CCOc1ccc(OC)cc1CC=C |  | 29 |  |  |
| CCCOc1ccc(OCC)cc1 [4-ETHOXY-1-PROPOXYBENZENE] | 10 | 100 | 17 | 33.3 |
| C=CCc1cc(OCCCC)ccc1OCCC(C)C | 20 | 83 | 27 | 15 |
| C=CCc1ccc(OCC)c(OC)c1 [ETHYLEUGENOL] | 18 | 51 | 35 | 50 |
| C=CCc1cccc(OC)c1OCC | 31 | 100 | 27 | 20 |
| C=CCc1cc(OCCCC)ccc1O | 51 | 51 | 3.3 | 57 |
| C=CCc1cccc(OC)c1OCCC(C)C |  | 22 | 7 |  |
| C=CCc1cc(OC)ccc1OC | 14 | 80 | 17 | 20 |
| C=CCOc1ccc(OCCC(C)C)cc1 [1-allyloxy-4-isopentoxybenzene] | -25 |  |  |  |
| C=CCc1cccc(OCCCC)c1OC | 32 | 100 | 17 | 15.5 |
| C=CCc1cc(OCC)ccc1OCCC | 21 | 65 | 17 | 33 |
| C=CCc1ccc(OC)c(OC)c1 [METHYLEUGENOL] | -22 | 64 |  | 26 |
| C=CCOc1cccc(OC)c1 | 9 | 66 | 33 | 34 |
| C=CCOc1ccc(OCCC)cc1CC=C |  | 29 |  |  |
| C=CCc1cc(OCCC(C)C)ccc1OCCCC | -14 | 23 |  |  |
| C=CCc1cccc(OCC)c1OCCCC |  | 6 | 1 |  |
| C=CCOc1ccc(OCCC)cc1 [1-allyloxy-4-propoxybenzene] | 21 | 100 |  | 0.5 |

| Compound | Activity (Trichoplusia ni [1]) [%] | Activity (Trichoplusia ni [2]) [%] | mortality (Trichoplusia ni [3]) [%] | DC50 (Trichoplusia ni [4]) [microg/cm2] |
| --- | --- | --- | --- | --- |
| C=CCc1cccc(OCCC(C)C)c1OCCC |  | 31 | 47 |  |
| C=CCOc1c(CC=C)cccc1OCC |  | 22 | 7 |  |
| C=CCc1cc(OCCC)ccc1OCCCC | -14 | 23 |  |  |
| C=CCOc1ccc(OCC)cc1 [1-allyloxy-4-ethoxybenzene] | 17 | 73 |  | 30 |
| C=CCc1cc(OCC)ccc1OCCCC | -14 | 23 |  |  |
| C=CCc1cccc(OCC)c1OCCC(C)C |  | 22 | 7 |  |
| C=CCOc1ccc(OCCCC)cc1CC=C |  | 29 |  |  |
| C=CCOc1ccc(OCC)cc1CC=C |  | 29 |  |  |
| C=CCc1cccc(OCCC)c1OCCCC |  | 6 | 1 |  |
| C=CCc1cccc(OCC)c1OCCC |  | 31 | 47 |  |
| C=CCc1cccc(OC)c1OCCC |  | 31 | 47 |  |
| C=CCOc1c(CC=C)cccc1OCCC |  | 22 | 7 |  |
| C=CCc1cc(OC)ccc1OCCCC | -14 | 23 |  |  |
| C=CCc1cccc(OCCCC)c1OCCCC |  | 6 | 1 |  |
| C=CCc1cccc(OC)c1OCCCC |  | 6 | 1 |  |
| C=CCOc1cccc(O)c1 [3-(ALLYLOXY)PHENOL] | 5 | 36 |  |  |
| C=CCc1c(OC)cccc1OCCC | 17 | 100 |  | 14 |
| C=CCc1cccc(OCCC)c1OCCC |  | 31 | 47 |  |
| C=CCOc1c(CC=C)cccc1OCCC(C)C |  | 22 | 7 |  |
